Measurements reported in article PMC3909687 (Biochimica et biophysica acta, 2012).

Molecular target: T1, CC1736 (Caulobacter vibrioides, UniProt Q9A7I7)
T1 sequence (Q9A7I7 1-148): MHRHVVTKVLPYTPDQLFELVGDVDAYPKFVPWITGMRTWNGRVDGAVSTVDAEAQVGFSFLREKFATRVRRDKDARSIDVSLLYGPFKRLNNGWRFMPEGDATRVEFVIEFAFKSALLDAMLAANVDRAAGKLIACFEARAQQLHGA
Assay: spin-column desalting separation, lipid extraction, HPLC-UV
Format: binding
Outline: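 Protein (2-3 nmol; cytochrome c 8-10 nmol as control) incubated with ligand (0.005–0.27 mM) in 20 mM MES pH 6.4, 100 mM NaCl, 5.0 mM CaCl2, 0.1 mM dodecyl maltoside, 1.0 mM TCEP, 2% ethanol, 45 min, 30 °C. Desalting spin column; protein by Lowry; eluate lipids by reversed-phase HPLC-UV.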

Kd	Compound
140 ± 77 µM	COC1=CC(=O)C(C)=C(C/C=C(\C)CC/C=C(\C)CCC=C(C)C)C1=O [DMQ3]
18 ± 2 µM	COC1=C(OC)C(=O)C(C/C=C(\C)CCC=C(C)C)=C(C)C1=O [Q2]
35 ± 16 µM	COC1=C(OC)C(=O)C(C/C=C(\C)CC/C=C(\C)CCC=C(C)C)=C(C)C1=O [Q3]
